Tested on: Fibroblast
Experiment: Multiplex assay against human fibroblast
Format: toxicity, cell-based
Outline: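 Four dyes were applied at seeding to live cells: Hoechst33342, BioTracker Green Microtubule Cytoskeleton Dye, MitoTracker Red and Annexin V Alexa Fluor 680. Imaging after compound addition used a CQ1 microscope at 37°C and 5% CO2. CellPathfinder machine-learning gating then sorted cells into Hoechst high-intensity objects or normal cells, normal cells into healthy, pyknosed or fragmented nuclei, and pyknosed cells into mitotic or apoptotic, with tubulin, mitochondrial-mass and membrane-permeability phenotypes given as per cents of healthy-nucleus cells.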

[1] = 12 h, 1 µM, compound concentration 1 uM, replicate 1
[2] = 12 h, 1 µM, compound concentration 1 uM, replicate 2
[3] = 12 h, 10 µM, compound concentration 10 uM, replicate 1
[4] = 12 h, 10 µM, compound concentration 10 uM, replicate 2
[5] = 24 h, 1 µM, compound concentration 1 uM, replicate 1
[6] = 24 h, 1 µM, compound concentration 1 uM, replicate 2
[7] = 24 h, 10 µM, compound concentration 10 uM, replicate 1
[8] = 24 h, 10 µM, compound concentration 10 uM, replicate 2
[9] = 48 h, 1 µM, compound concentration 1 uM, replicate 1
[10] = 48 h, 1 µM, compound concentration 1 uM, replicate 2
[11] = 48 h, 10 µM, compound concentration 10 uM, replicate 1
[12] = 48 h, 10 µM, compound concentration 10 uM, replicate 2

Compound: OCCCNc1cc(-c2ccnc(Nc3cccc(Cl)c3)n2)ccn1
- Population Apoptotic (%) [1]: 58%
- Population Fragmented Nuclei (%) [1]: 15%
- Population Healthy Nuclei (%) [1]: 66%
- Population Hoechst High Intensity Objects (%) [1]: 4%
- Population Membrane Permeable-Phenotype (%) [1]: 0%
- Population Mitochondria Different-Phenotype (%) [1]: 9%
- Population Mitotic Cells (%) [1]: 41%
- Population Normal (%) [1]: 95%
- Population Pyknosed Nuclei (%) [1]: 18%
- Population Tubulin-Different-Phenotype (%) [1]: 52%
- Total Cell Count [1]: 139
- Population Apoptotic (%) [2]: 50%
- Population Fragmented Nuclei (%) [2]: 21%
- Population Healthy Nuclei (%) [2]: 53%
- Population Hoechst High Intensity Objects (%) [2]: 6%
- Population Membrane Permeable-Phenotype (%) [2]: 5%
- Population Mitochondria Different-Phenotype (%) [2]: 13%
- Population Mitotic Cells (%) [2]: 50%
- Population Normal (%) [2]: 93%
- Population Pyknosed Nuclei (%) [2]: 24%
- Population Tubulin-Different-Phenotype (%) [2]: 47%
- Total Cell Count [2]: 138
- Population Apoptotic (%) [3]: 61%
- Population Fragmented Nuclei (%) [3]: 38%
- Population Healthy Nuclei (%) [3]: 44%
- Population Hoechst High Intensity Objects (%) [3]: 10%
- Population Membrane Permeable-Phenotype (%) [3]: 9%
- Population Mitochondria Different-Phenotype (%) [3]: 25%
- Population Mitotic Cells (%) [3]: 38%
- Population Normal (%) [3]: 89%
- Population Pyknosed Nuclei (%) [3]: 17%
- Population Tubulin-Different-Phenotype (%) [3]: 88%
- Total Cell Count [3]: 136
- Population Apoptotic (%) [4]: 52%
- Population Fragmented Nuclei (%) [4]: 65%
- Population Healthy Nuclei (%) [4]: 24%
- Population Hoechst High Intensity Objects (%) [4]: 6%
- Population Membrane Permeable-Phenotype (%) [4]: 20%
- Population Mitochondria Different-Phenotype (%) [4]: 11%
- Population Mitotic Cells (%) [4]: 47%
- Population Normal (%) [4]: 93%
- Population Pyknosed Nuclei (%) [4]: 9%
- Population Tubulin-Different-Phenotype (%) [4]: 84%
- Total Cell Count [4]: 227
- Population Apoptotic (%) [5]: 56%
- Population Fragmented Nuclei (%) [5]: 16%
- Population Healthy Nuclei (%) [5]: 65%
- Population Hoechst High Intensity Objects (%) [5]: 2%
- Population Membrane Permeable-Phenotype (%) [5]: 1%
- Population Mitochondria Different-Phenotype (%) [5]: 20%
- Population Mitotic Cells (%) [5]: 43%
- Population Normal (%) [5]: 97%
- Population Pyknosed Nuclei (%) [5]: 17%
- Population Tubulin-Different-Phenotype (%) [5]: 60%
- Total Cell Count [5]: 136
- Population Apoptotic (%) [6]: 46%
- Population Fragmented Nuclei (%) [6]: 29%
- Population Healthy Nuclei (%) [6]: 48%
- Population Hoechst High Intensity Objects (%) [6]: 3%
- Population Membrane Permeable-Phenotype (%) [6]: 6%
- Population Mitochondria Different-Phenotype (%) [6]: 10%
- Population Mitotic Cells (%) [6]: 53%
- Population Normal (%) [6]: 96%
- Population Pyknosed Nuclei (%) [6]: 22%
- Population Tubulin-Different-Phenotype (%) [6]: 55%
- Total Cell Count [6]: 139
- Population Apoptotic (%) [7]: 80%
- Population Fragmented Nuclei (%) [7]: 36%
- Population Healthy Nuclei (%) [7]: 42%
- Population Hoechst High Intensity Objects (%) [7]: 11%
- Population Membrane Permeable-Phenotype (%) [7]: 7%
- Population Mitochondria Different-Phenotype (%) [7]: 46%
- Population Mitotic Cells (%) [7]: 20%
- Population Normal (%) [7]: 88%
- Population Pyknosed Nuclei (%) [7]: 20%
- Population Tubulin-Different-Phenotype (%) [7]: 86%
- Total Cell Count [7]: 138
- Population Fragmented Nuclei (%) [8]: 63%
- Population Healthy Nuclei (%) [8]: 27%
- Population Hoechst High Intensity Objects (%) [8]: 6%
- Population Membrane Permeable-Phenotype (%) [8]: 12%
- Population Mitochondria Different-Phenotype (%) [8]: 9%
- Population Normal (%) [8]: 93%
- Population Pyknosed Nuclei (%) [8]: 9%
- Population Tubulin-Different-Phenotype (%) [8]: 80%
- Total Cell Count [8]: 218
- Population Apoptotic (%) [9]: 46%
- Population Fragmented Nuclei (%) [9]: 27%
- Population Healthy Nuclei (%) [9]: 47%
- Population Hoechst High Intensity Objects (%) [9]: 8%
- Population Membrane Permeable-Phenotype (%) [9]: 1%
- Population Mitochondria Different-Phenotype (%) [9]: 20%
- Population Mitotic Cells (%) [9]: 53%
- Population Normal (%) [9]: 91%
- Population Pyknosed Nuclei (%) [9]: 25%
- Population Tubulin-Different-Phenotype (%) [9]: 66%
- Total Cell Count [9]: 136
- Population Apoptotic (%) [10]: 37%
- Population Fragmented Nuclei (%) [10]: 36%
- Population Healthy Nuclei (%) [10]: 30%
- Population Hoechst High Intensity Objects (%) [10]: 7%
- Population Membrane Permeable-Phenotype (%) [10]: 5%
- Population Mitochondria Different-Phenotype (%) [10]: 24%
- Population Mitotic Cells (%) [10]: 62%
- Population Normal (%) [10]: 92%
- Population Pyknosed Nuclei (%) [10]: 32%
- Population Tubulin-Different-Phenotype (%) [10]: 45%
- Total Cell Count [10]: 132
- Population Apoptotic (%) [11]: 91%
- Population Fragmented Nuclei (%) [11]: 39%
- Population Healthy Nuclei (%) [11]: 39%
- Population Hoechst High Intensity Objects (%) [11]: 14%
- Population Membrane Permeable-Phenotype (%) [11]: 15%
- Population Mitochondria Different-Phenotype (%) [11]: 42%
- Population Mitotic Cells (%) [11]: 8%
- Population Normal (%) [11]: 85%
- Population Pyknosed Nuclei (%) [11]: 21%
- Population Tubulin-Different-Phenotype (%) [11]: 77%
- Total Cell Count [11]: 134
- Population Apoptotic (%) [12]: 85%
- Population Fragmented Nuclei (%) [12]: 58%
- Population Healthy Nuclei (%) [12]: 30%
- Population Hoechst High Intensity Objects (%) [12]: 6%
- Population Membrane Permeable-Phenotype (%) [12]: 20%
- Population Mitochondria Different-Phenotype (%) [12]: 20%
- Population Mitotic Cells (%) [12]: 14%
- Population Normal (%) [12]: 93%
- Population Pyknosed Nuclei (%) [12]: 11%
- Population Tubulin-Different-Phenotype (%) [12]: 64%
- Total Cell Count [12]: 192

Compound: CN1CCC(C(=O)c2cccc(NC(=O)c3c(F)cc(F)cc3F)n2)CC1
- Population Apoptotic (%) [1]: 28%
- Population Fragmented Nuclei (%) [1]: 16%
- Population Healthy Nuclei (%) [1]: 64%
- Population Hoechst High Intensity Objects (%) [1]: 3%
- Population Membrane Permeable-Phenotype (%) [1]: 1%
- Population Mitochondria Different-Phenotype (%) [1]: 4%
- Population Mitotic Cells (%) [1]: 71%
- Population Normal (%) [1]: 96%
- Population Pyknosed Nuclei (%) [1]: 18%
- Population Tubulin-Different-Phenotype (%) [1]: 28%
- Total Cell Count [1]: 153
- Population Apoptotic (%) [2]: 40%
- Population Fragmented Nuclei (%) [2]: 28%
- Population Healthy Nuclei (%) [2]: 53%
- Population Hoechst High Intensity Objects (%) [2]: 2%
- Population Membrane Permeable-Phenotype (%) [2]: 5%
- Population Mitochondria Different-Phenotype (%) [2]: 10%
- Population Mitotic Cells (%) [2]: 60%
- Population Normal (%) [2]: 97%
- Population Tubulin-Different-Phenotype (%) [2]: 43%
- Total Cell Count [2]: 142
- Population Apoptotic (%) [3]: 32%
- Population Fragmented Nuclei (%) [3]: 12%
- Population Healthy Nuclei (%) [3]: 74%
- Population Hoechst High Intensity Objects (%) [3]: 4%
- Population Membrane Permeable-Phenotype (%) [3]: 1%
- Population Mitochondria Different-Phenotype (%) [3]: 7%
- Population Mitotic Cells (%) [3]: 67%
- Population Normal (%) [3]: 95%
- Population Pyknosed Nuclei (%) [3]: 13%
- Population Tubulin-Different-Phenotype (%) [3]: 42%
- Total Cell Count [3]: 266
- Population Apoptotic (%) [4]: 36%
- Population Fragmented Nuclei (%) [4]: 23%
- Population Healthy Nuclei (%) [4]: 54%
- Population Membrane Permeable-Phenotype (%) [4]: 6%
- Population Mitochondria Different-Phenotype (%) [4]: 6%
- Population Mitotic Cells (%) [4]: 63%
- Population Pyknosed Nuclei (%) [4]: 22%
- Population Tubulin-Different-Phenotype (%) [4]: 63%
- Total Cell Count [4]: 142
- Population Apoptotic (%) [5]: 45%
- Population Fragmented Nuclei (%) [5]: 12%
- Population Healthy Nuclei (%) [5]: 74%
- Population Hoechst High Intensity Objects (%) [5]: 1%
- Population Membrane Permeable-Phenotype (%) [5]: 0%
- Population Mitochondria Different-Phenotype (%) [5]: 2%
- Population Mitotic Cells (%) [5]: 55%
- Population Normal (%) [5]: 98%
- Population Pyknosed Nuclei (%) [5]: 12%
- Population Tubulin-Different-Phenotype (%) [5]: 21%
- Total Cell Count [5]: 156
- Population Apoptotic (%) [6]: 40%
- Population Fragmented Nuclei (%) [6]: 34%
- Population Healthy Nuclei (%) [6]: 43%
- Population Membrane Permeable-Phenotype (%) [6]: 6%
- Population Mitochondria Different-Phenotype (%) [6]: 10%
- Population Mitotic Cells (%) [6]: 59%
- Population Pyknosed Nuclei (%) [6]: 21%
- Population Tubulin-Different-Phenotype (%) [6]: 45%
- Total Cell Count [6]: 148
- Population Apoptotic (%) [7]: 54%
- Population Fragmented Nuclei (%) [7]: 13%
- Population Healthy Nuclei (%) [7]: 71%
- Population Hoechst High Intensity Objects (%) [7]: 3%
- Population Membrane Permeable-Phenotype (%) [7]: 0%
- Population Mitochondria Different-Phenotype (%) [7]: 6%
- Population Mitotic Cells (%) [7]: 45%
- Population Normal (%) [7]: 96%
- Population Pyknosed Nuclei (%) [7]: 14%
- Population Tubulin-Different-Phenotype (%) [7]: 37%
- Total Cell Count [7]: 258
- Population Apoptotic (%) [8]: 37%
- Population Fragmented Nuclei (%) [8]: 30%
- Population Healthy Nuclei (%) [8]: 50%
- Population Hoechst High Intensity Objects (%) [8]: 2%
- Population Membrane Permeable-Phenotype (%) [8]: 5%
- Population Mitochondria Different-Phenotype (%) [8]: 8%
- Population Mitotic Cells (%) [8]: 62%
- Population Normal (%) [8]: 97%
- Population Pyknosed Nuclei (%) [8]: 19%
- Population Tubulin-Different-Phenotype (%) [8]: 65%
- Total Cell Count [8]: 153
- Population Apoptotic (%) [9]: 71%
- Population Fragmented Nuclei (%) [9]: 16%
- Population Healthy Nuclei (%) [9]: 74%
- Population Hoechst High Intensity Objects (%) [9]: 3%
- Population Membrane Permeable-Phenotype (%) [9]: 0%
- Population Mitochondria Different-Phenotype (%) [9]: 1%
- Population Mitotic Cells (%) [9]: 28%
- Population Normal (%) [9]: 96%
- Population Pyknosed Nuclei (%) [9]: 8%
- Population Tubulin-Different-Phenotype (%) [9]: 25%
- Total Cell Count [9]: 164
- Population Apoptotic (%) [10]: 56%
- Population Fragmented Nuclei (%) [10]: 42%
- Population Healthy Nuclei (%) [10]: 46%
- Population Hoechst High Intensity Objects (%) [10]: 2%
- Population Membrane Permeable-Phenotype (%) [10]: 5%
- Population Mitochondria Different-Phenotype (%) [10]: 5%
- Population Mitotic Cells (%) [10]: 43%
- Population Normal (%) [10]: 97%
- Population Pyknosed Nuclei (%) [10]: 10%
- Population Tubulin-Different-Phenotype (%) [10]: 67%
- Total Cell Count [10]: 156
- Population Apoptotic (%) [11]: 71%
- Population Fragmented Nuclei (%) [11]: 17%
- Population Healthy Nuclei (%) [11]: 71%
- Population Hoechst High Intensity Objects (%) [11]: 5%
- Population Membrane Permeable-Phenotype (%) [11]: 0%
- Population Mitochondria Different-Phenotype (%) [11]: 7%
- Population Mitotic Cells (%) [11]: 28%
- Population Normal (%) [11]: 94%
- Population Pyknosed Nuclei (%) [11]: 10%
- Population Tubulin-Different-Phenotype (%) [11]: 40%
- Total Cell Count [11]: 272
- Population Apoptotic (%) [12]: 54%
- Population Fragmented Nuclei (%) [12]: 36%
- Population Healthy Nuclei (%) [12]: 55%
- Population Hoechst High Intensity Objects (%) [12]: 3%
- Population Membrane Permeable-Phenotype (%) [12]: 3%
- Population Mitochondria Different-Phenotype (%) [12]: 3%
- Population Mitotic Cells (%) [12]: 45%
- Population Normal (%) [12]: 96%
- Population Pyknosed Nuclei (%) [12]: 7%
- Population Tubulin-Different-Phenotype (%) [12]: 69%
- Total Cell Count [12]: 152

From ChEMBL document CHEMBL5058577, “EUbOPEN Chemogenomics Library 2 (Multiplex)” (2022)
